Measurements taken from ChEMBL document CHEMBL1148449, “Discovery, modeling, and human pharmacokinetics of N-(2-acetyl-4,6-dimethylphenyl)-3-(3,4-dimethylisoxazol-5-ylsulfamoyl)thiophene-2-carboxamide (TBC3711), a second generation, ETA selective, and orally bioavailable endothelin antagonist” (J Med Chem, 2004).
Where a SMILES comes first, the peptide text is derived from it. [ ]: non-standard residue; d: D form. The star is where a group is joined. Piperazinyl(4-Ph) = c1ccc(N2CCN(*)CC2)cc1; dGly(2-thienyl) = N[C@@H](C(=O)O)c1cccs1

Assays:
[1] = Cmax in rat plasma after oral dose (50 mg/Kg); format: ADME, organism-based; design: dose 50 mg/Kg, route oral
Method in brief: (§1)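 Rats given 50 mg/kg orally. Plasma was separated at once by centrifugation and stored at -80 °C. Proteins were precipitated with acetonitrile and drug measured by HPLC to give Cmax, AUC and t1/2.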

[2] = Half life period was determined; format: ADME, organism-based; conditions: rat, in vivo; method in brief: as §1
[3] = Compound was evaluated for area under the curve expressed as (h*ug/ml); format: ADME, organism-based; design: concentration or dose not given beside the values; conditions: rat, in vivo; method in brief: as §1
Endothelin-1 receptor [4] = target: T1, Endothelin-1 receptor (Homo sapiens, UniProt P25101); experiment: Displacement of [125I]ET-1 from Endothelin A receptor
T1 sequence (P25101 whole entry): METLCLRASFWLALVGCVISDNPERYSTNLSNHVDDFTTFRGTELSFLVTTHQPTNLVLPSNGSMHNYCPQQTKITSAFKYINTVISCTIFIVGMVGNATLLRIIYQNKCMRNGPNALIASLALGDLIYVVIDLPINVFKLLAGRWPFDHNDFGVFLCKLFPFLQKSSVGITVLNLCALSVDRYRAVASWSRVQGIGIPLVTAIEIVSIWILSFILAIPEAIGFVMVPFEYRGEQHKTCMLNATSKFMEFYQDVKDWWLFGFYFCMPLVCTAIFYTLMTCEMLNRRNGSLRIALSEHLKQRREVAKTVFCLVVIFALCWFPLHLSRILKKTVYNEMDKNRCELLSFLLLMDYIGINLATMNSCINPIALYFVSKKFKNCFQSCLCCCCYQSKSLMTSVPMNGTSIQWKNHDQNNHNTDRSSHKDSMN

[5] = target: Endothelin-1 receptor (Homo sapiens) (UniProt P25101); experiment: Selectivity towards endothelin A receptor in human.
[6] = target: T2, Endothelin-1 receptor (Rattus norvegicus) (UniProt P26684); experiment: Selectivity towards endothelin A receptor in rat.
T2 sequence (whole entry): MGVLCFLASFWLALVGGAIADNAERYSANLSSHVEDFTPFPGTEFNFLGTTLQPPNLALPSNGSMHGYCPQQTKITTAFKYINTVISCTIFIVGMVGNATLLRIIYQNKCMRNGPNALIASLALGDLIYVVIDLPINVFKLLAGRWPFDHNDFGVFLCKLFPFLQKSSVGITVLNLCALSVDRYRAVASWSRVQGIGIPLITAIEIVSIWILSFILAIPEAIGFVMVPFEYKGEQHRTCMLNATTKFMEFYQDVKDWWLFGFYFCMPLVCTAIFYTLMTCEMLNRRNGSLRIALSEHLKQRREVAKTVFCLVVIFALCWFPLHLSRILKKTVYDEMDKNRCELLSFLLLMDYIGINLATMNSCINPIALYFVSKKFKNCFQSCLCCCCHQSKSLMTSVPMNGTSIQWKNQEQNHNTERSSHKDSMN

[7] = Compound was evaluated for oral bioavailability in rats; conditions: rat, in vivo
Endothelin-1 receptor [8] = target: T3, Endothelin-1 receptor (Rattus norvegicus, UniProt P26684); experiment: Binding affinity towards Endothelin A receptor
T3 sequence (P26684 whole entry): T2 sequence (whole entry)

[9] = target: Endothelin receptor (Rattus norvegicus) (UniProt P26684+P21451); experiment: Selectivity for endothelin A receptor over endothelin receptor B; format: protein assay
[10] = Half life period was evaluated in rat; 0.5-1.0; format: ADME, organism-based; conditions: in vivo
[11] = Maximal plasma concentration in rat after oral administration at 50 mg/kg; format: ADME, organism-based; design: dose 50 mg/kg, route oral; method in brief: as §1
Rattus norvegicus = experiment: Compound was evaluated for oral dose to effect 50% inhibition of mean pulmonary arterial pressure (MPAP; format: functional, Artery
Method in brief: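 Acute hypoxia-induced pulmonary hypertension model in rats. Compound given orally; the oral dose giving 50% inhibition of the increase in mean pulmonary arterial pressure is reported.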

Sequence of Endothelin receptor (Rattus norvegicus) (P21451 whole entry, looked up, one chain of several): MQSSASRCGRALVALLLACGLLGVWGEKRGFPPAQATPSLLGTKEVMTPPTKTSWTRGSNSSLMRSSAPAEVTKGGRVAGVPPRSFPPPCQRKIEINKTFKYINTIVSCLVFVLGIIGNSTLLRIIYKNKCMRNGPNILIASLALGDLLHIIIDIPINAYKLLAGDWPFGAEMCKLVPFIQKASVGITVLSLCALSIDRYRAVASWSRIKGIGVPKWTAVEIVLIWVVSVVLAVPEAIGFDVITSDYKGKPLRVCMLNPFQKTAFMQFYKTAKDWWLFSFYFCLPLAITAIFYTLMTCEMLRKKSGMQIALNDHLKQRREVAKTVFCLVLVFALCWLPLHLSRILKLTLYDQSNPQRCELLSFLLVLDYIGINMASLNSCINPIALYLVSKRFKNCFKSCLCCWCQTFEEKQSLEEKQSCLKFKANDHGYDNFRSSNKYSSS

SMILES | Cmax [1] | half-life [2] | AUC [3] | IC50 (Endothelin-1 receptor [4]) | Selectivity [5] | other results
Cc1cc(C)c(NC(=O)c2sccc2S(=O)(=O)Nc2onc(C)c2C)c(C#N)c1C | 85800 ng/mL | 5.3 h | 667 µg·h/mL | 80 pM | 328000 | –
Cc1cc(C)c(NC(=O)c2sccc2S(=O)(=O)Nc2onc(C)c2Cl)c(C(=O)C(C)C)c1 | 59200 ng/mL | – | – | 110 pM | – | Selectivity [6]: 144000
CCC(=O)c1c(C)c(C)cc(C)c1NC(=O)c1sccc1S(=O)(=O)Nc1onc(C)c1Cl | 13000 ng/mL | 1.47 h | 24.3 µg·h/mL | 30 pM | 216000 | –
Cc1cc(C)c(NC(=O)c2sccc2S(=O)(=O)Nc2onc(C)c2Cl)c(Cl)c1 | 47500 ng/mL | 2.6 h | 172 µg·h/mL | 90 pM | 166000 | –
Cc1cc(C)c(N(C)C)c(C)c1NC(=O)c1sccc1S(=O)(=O)Nc1onc(C)c1Cl | 3200 ng/mL | – | – | – | – | –
Cc1cc(C)c(NC(=O)c2sccc2S(=O)(=O)Nc2onc(C)c2Cl)c(C(=O)C2CCCCC2)c1 | – | – | – | 1370 pM | 13000 | –
Cc1cc(C)c(NC(=O)c2sccc2S(=O)(=O)Nc2onc(C)c2Cl)c(C#N)c1C | 45700 ng/mL | 5.11 h | 373 µg·h/mL | 50 pM | 608000 | –
CCCCN(CCCC)C(=O)CN1C[C@H](c2ccc3c(c2)OCO3)[C@@H](C(=O)O)[C@@H]1c1ccc(OC)cc1 | – | – | – | – | – | bioavailability [7]: 60%
CCCS(=O)(=O)c1cc(C)cc(C)c1NC(=O)c1sccc1S(=O)(=O)Nc1onc(C)c1Cl | 2900 ng/mL | 1.3 h | 5.9 µg·h/mL | 60 pM | 6100 | –
CCC(=O)c1cc(C)cc(C)c1NC(=O)c1sccc1S(=O)(=O)Nc1onc(C)c1Cl | – | – | – | 60 pM | 214000 | –
Cc1cc(C)c(NC(=O)c2sccc2S(=O)(=O)Nc2onc(C)c2Cl)c(C)c1 | – | – | – | 150 pM | 7000 | –
Cc1cc(C)c(NC(=O)c2sccc2S(=O)(=O)Nc2onc(C)c2Cl)c(C(=O)N(C)CC(C)(C)C)c1 | – | – | – | 680 pM | 15900 | –
CC(C)C[C@@H]1NC(=O)[C@@H](C(C)C)NC(=O)[C@@H]2CCCN2C(=O)[C@@H](CC(=O)O)NC(=O)[C@@H](Cc2c[nH]c3ccccc23)NC1=O [BQ-123] (cyclo(L[dW][dD]P[dV])) | – | – | – | 22000 pM | – | Selectivity [9]: 818
COc1cc(OC)nc(O[C@H](C(=O)O)C(OC)(c2ccccc2)c2ccccc2)n1 | – | – | – | – | – | Ki (Endothelin-1 receptor [8]): 6000 pM; Selectivity [9]: 60
Cc1cc(C)c(NC(=O)c2sccc2S(=O)(=O)Nc2onc(C)c2Cl)c(S(=O)(=O)C(C)C)c1 | – | – | – | 50 pM | 8800 | –
CC(C)C[C@@H]1NC(=O)[C@@H](c2cccs2)NC(=O)[C@H](CC(=O)[O-])NC(=O)[C@H](CC(=O)N2CCN(c3ccccc3)CC2)NC(=O)[C@@H](CC(=O)[O-])NC(=O)[C@@H](Cc2c[nH]c3ccccc23)NC1=O.[Na+].[Na+] (cyclo(D(Piperazinyl(4-Ph))D[dGly(2-thienyl)]L[dW][dD])) | – | – | – | – | – | half-life [10]: 1 h; Selectivity [9]: 540
Cc1cc(C)c(NC(=O)c2sccc2S(=O)(=O)Nc2onc(C)c2Cl)c(S(C)(=O)=O)c1 | – | 1.7 h | 28.2 µg·h/mL | 30 pM | 325000 | Cmax [11]: 10300 ng/mL
Cc1cc(C)c(NC(=O)c2sccc2S(=O)(=O)Nc2onc(C)c2Cl)c(C)c1CO | 2400 ng/mL | – | – | – | – | –
C/C(=N\O)c1cc(C)cc(C)c1NC(=O)c1sccc1S(=O)(=O)Nc1onc(C)c1Cl | 6920 ng/mL | 5.2 h | 39.5 µg·h/mL | 20 pM | 24500 | –

SMILES | Cmax [1] | half-life [2] | AUC [3] | IC50 (Endothelin-1 receptor [4]) | Selectivity [5] | other results
CO/N=C(\C)c1cc(C)cc(C)c1NC(=O)c1sccc1S(=O)(=O)Nc1onc(C)c1Cl | 13800 ng/mL | 1.2 h | 33.5 µg·h/mL | 40 pM | 56000 | –
Cc1cc(C)c(NS(C)(=O)=O)c(C)c1NC(=O)c1sccc1S(=O)(=O)Nc1onc(C)c1Cl | 2800 ng/mL | – | – | – | – | –
CC(=O)c1cc(C)cc(C)c1NC(=O)c1sc(C)cc1S(=O)(=O)Nc1onc(C)c1Cl | 68900 ng/mL | 2.7 h | 327 µg·h/mL | 210 pM | 4500 | bioavailability [7]: 49%
Cc1cc(C)c(NC(=O)c2sccc2S(=O)(=O)Nc2onc(C)c2Cl)c(-c2ccccc2)c1 | – | – | – | 1470 pM | 1900 | –
Cc1cc(C)c(NC(=O)c2sccc2S(=O)(=O)Nc2onc(C)c2Cl)c(C)c1C#N | 17300 ng/mL | – | – | – | – | –
Cc1cc(C)c(NC(=O)c2sccc2S(=O)(=O)Nc2onc(C)c2Cl)c(-c2ncco2)c1 | 66000 ng/mL | 5.3 h | 362 µg·h/mL | 80 pM | 119000 | –
CC(=O)OCc1c(C)cc(C)c(NC(=O)c2sccc2S(=O)(=O)Nc2onc(C)c2Cl)c1C | 3800 ng/mL | – | – | – | – | –
Cc1cc(C)c(OC2CC2)c(C)c1NC(=O)c1sccc1S(=O)(=O)Nc1onc(C)c1Cl | 6100 ng/mL | – | – | – | – | –
Cc1cc(C)c(NC(=O)c2sccc2S(=O)(=O)Nc2onc(C)c2Cl)c(C(=O)c2ccccc2)c1 | 33400 ng/mL | 3.95 h | 141 µg·h/mL | 390 pM | 46000 | –
Cc1cc(-c2ncco2)cc(C)c1NC(=O)c1sccc1S(=O)(=O)Nc1onc(C)c1Cl | – | – | – | 1270 pM | 1900 | –
CC(=O)c1c(C)c(C)cc(C)c1NC(=O)c1sccc1S(=O)(=O)Nc1onc(C)c1Cl | 10800 ng/mL | 1.68 h | 53.8 µg·h/mL | 20 pM | 1.18e+06 | –
CCCc1c(O)c(C(C)=O)cc(C(C)=O)c1NC(=O)c1sccc1S(=O)(=O)Nc1onc(C)c1Cl | – | – | – | 12400 pM | – | Selectivity [6]: 1000
CCCCc1ccc2c(n1)[C@@H](c1ccc(OC)cc1C[C@H](C)C(=O)O)[C@H](C(=O)O)[C@H]2c1ccc2c(c1)OCO2 | – | – | – | – | – | bioavailability [7]: 40%; Ki (Endothelin-1 receptor [8]): 34 pM; Selectivity [9]: 3
COc1c(C)cc(C)c(NC(=O)c2sccc2S(=O)(=O)Nc2onc(C)c2Cl)c1C | 4000 ng/mL | – | – | – | – | –
Cc1cc(C)c(NC(=O)c2sccc2S(=O)(=O)Nc2onc(C)c2Cl)c(C(=O)O)c1 | – | – | – | 2620 pM | 600 | –
Cc1cc(C)c(NC(=O)c2sccc2S(=O)(=O)Nc2onc(C)c2Cl)c(C(=O)C2CC2)c1 | 53400 ng/mL | 5.4 h | 365 µg·h/mL | 30 pM | 331000 | –
Cc1cc(C)c(NC(=O)c2sccc2S(=O)(=O)Nc2onc(C)c2Cl)c(C(=O)CS(C)(=O)=O)c1 | 37300 ng/mL | 12.2 h | 636 µg·h/mL | 100 pM | 66500 | bioavailability [7]: 16%; ED50 (Rattus norvegicus): > 5 mg/kg
Cc1cc(C)c(S(N)(=O)=O)c(C)c1NC(=O)c1sccc1S(=O)(=O)Nc1onc(C)c1Cl | 2900 ng/mL | – | – | – | – | –
Cc1cc(C)c(NC(=O)c2sccc2S(=O)(=O)Nc2onc(C)c2Cl)c(C(=O)N(C)C)c1 | 10900 ng/mL | 1.19 h | 27.2 µg·h/mL | 70 pM | 12300 | –
